Test results reported in ChEMBL document CHEMBL2034813, “2-(Alkyl/aryl)amino-6-benzylpyrimidin-4(3H)-ones as inhibitors of wild-type and mutant HIV-1: enantioselectivity studies” (J Med Chem, 2012).
Calls of active or inactive are those of the source. The rule behind the calls is not given here.

Key:
[1] = tested on: Human immunodeficiency virus 1; test: Resistance ratio of ID50 for HIV1 reverse transcriptase K103N mutant to ID50 HIV1 wild type reverse transcriptase
[2] = tested on: Human immunodeficiency virus type 1 reverse transcriptase (Human immunodeficiency virus 1), Q72547 [Y181I]
[3] = tested on: Human immunodeficiency virus 1; test: Resistance ratio of ID50 for HIV1 reverse transcriptase Y188L mutant to ID50 HIV1 wild type reverse transcriptase
[4] = Selectivity index, ratio of CC50 for human MT4 cells to EC50 for wild type HIV1 NL4-3; type: toxicity, cell-based; settings: read-out: Ratio CC50/EC50
[5] = tested on: Human immunodeficiency virus 1; test: Resistance ratio of EC50 for HIV1 harboring reverse transcriptase Y188L mutant to EC50 for wild type HIV1 NL4-3; type: functional
Method in brief: (§1)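 MT-4 cells, MTT read-out of HIV-induced cytopathic effect; fold resistance calculated as EC50 against the drug-resistant strain divided by EC50 against WT NL4-3; EC50 values are means ± SD from at least three experiments.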

[6] = tested on: Human immunodeficiency virus type 1 reverse transcriptase (Human immunodeficiency virus 1), Q72547 [K103N]
[7] = tested on: Human immunodeficiency virus 1; test: Resistance ratio of EC50 for HIV1 harboring reverse transcriptase K103N mutant to EC50 for wild type HIV1 NL4-3; type: functional; method in brief: as §1
[8] = tested on: Human immunodeficiency virus type 1 reverse transcriptase (Human immunodeficiency virus 1), Q72547 [V106A]
[9] = tested on: Human immunodeficiency virus 1; test: Antiviral activity against HIV1 harboring reverse transcriptase K103N mutant infected in human MT4 cells assessed as inhibition of virus-induced cytopathic effect after 5 days by MTT assay; type: functional, organism-based; settings: Human immunodeficiency virus 1, MT4, 120 h
[10] = biological target: Human immunodeficiency virus type 1 reverse transcriptase (Human immunodeficiency virus 1) (UniProt Q72547)
[11] = tested on: Human immunodeficiency virus 1; test: Antiviral activity against HIV1 harboring reverse transcriptase Y181C mutant infected in human MT4 cells assessed as inhibition of virus-induced cytopathic effect after 5 days by MTT assay; type: functional, organism-based; settings: Human immunodeficiency virus 1, MT4, 120 h
[12] = tested on: Human immunodeficiency virus type 1 reverse transcriptase (Human immunodeficiency virus 1), Q72547 [L100I]
[13] = Cytotoxicity against human MT4 cells after 5 days by MTT assay; type: cell-based
Method in brief: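 Noninfected lymphoid MT-4 cells were exposed to compound. […] Values are means ± SD from at least three experiments.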

[14] = tested on: Human immunodeficiency virus 1; test: Antiviral activity against HIV1 harboring reverse transcriptase Y188L mutant infected in human MT4 cells assessed as inhibition of virus-induced cytopathic effect after 5 days by MTT assay; type: functional, organism-based; settings: Human immunodeficiency virus 1, MT4, 120 h
[15] = tested on: Human immunodeficiency virus 1; test: Resistance ratio of ID50 for HIV1 reverse transcriptase V106A mutant to ID50 HIV1 wild type reverse transcriptase
[16] = tested on: Human immunodeficiency virus 1; test: Antiviral activity against wild type HIV1 NL4-3 infected in human MT4 cells assessed as inhibition of virus-induced cytopathic effect after 5 days by MTT assay; type: functional, organism-based; settings: Human immunodeficiency virus 1, NL4-3, MT4, 120 h
Method in brief: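 Lymphoid MT-4 cells infected with wild-type HIV-1 NL4-3. […] Values are means ± SD from at least three experiments.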

[17] = tested on: Human immunodeficiency virus 1; test: Resistance ratio of ID50 for HIV1 reverse transcriptase Y181I mutant to ID50 HIV1 wild type reverse transcriptase
[18] = tested on: Human immunodeficiency virus type 1 reverse transcriptase (Human immunodeficiency virus 1), Q72547 [K103N]; test: Noncompetitive inhibition of HIV1 reverse transcriptase K103N mutant using varying concentration of [3H]dTTP by steady state kinetic analysis
Method in brief: (§2)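 Recombinant RT (WT or K103N), RNA-dependent DNA polymerase activity with poly(rA)/oligo(dT) 10:1 and [3H]-dTTP (1 Ci/mmol), 8% final DMSO; steady-state kinetics at fixed inhibitor concentrations, one substrate (nucleic acid or nucleotide) varied while the other kept saturating.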

[19] = tested on: Human immunodeficiency virus 1; test: Resistance ratio of ID50 for HIV1 reverse transcriptase L100I mutant to ID50 HIV1 wild type reverse transcriptase
[20] = tested on: Human immunodeficiency virus type 1 reverse transcriptase (Human immunodeficiency virus 1), Q72547 [K103N]; test: Noncompetitive inhibition of HIV1 reverse transcriptase K103N mutant using varying concentration of varying polyrA/oligodT by steady state kinetic analysis; method in brief: as §2
[21] = biological target: Human immunodeficiency virus type 1 reverse transcriptase (Human immunodeficiency virus 1) (UniProt Q72547); test: Noncompetitive inhibition of HIV1 wild type reverse transcriptase using varying concentration of varying polyrA/oligodT by steady state kinetic analysis; method in brief: as §2
[22] = tested on: Human immunodeficiency virus 1; test: Resistance ratio of EC50 for HIV1 harboring reverse transcriptase Y181C mutant to EC50 for wild type HIV1 NL4-3; type: functional; method in brief: as §1
[23] = biological target: Human immunodeficiency virus type 1 reverse transcriptase (Human immunodeficiency virus 1) (UniProt Q72547); test: Noncompetitive inhibition of HIV1 wild type reverse transcriptase using varying concentration of [3H]dTTP by steady state kinetic analysis; method in brief: as §2
[24] = Ratio of TMC120 CC50 to compound CC50 for human MT4 cells; type: ADME, cell-based

Structure (SMILES) | Ratio [1] | ID50 [2] [nM] | Ratio [3] | selectivity ratio [4] | Ratio EC50 [5] | ID50 [6] [nM] | Ratio EC50 [7] | ID50 [8] [nM] | EC50 [9] [nM] | ID50 [10] [nM] | EC50 [11] [nM] | ID50 [12] [nM] | CC50 at 120 h [13] [nM] | EC50 [14] [nM] | Ratio [15] | EC50 [16] [nM] | Ratio [17] | Ratio [19] | Ratio EC50 [22] | other results
Cc1c(N)nc(Nc2ccc(C#N)cc2)nc1[C@@H](C)c1c(F)cccc1F | 1.3 | > 20000 | 3 | 40 | 6 | 240 | 4 | 64 | 4500 | 180 | > 38000 | > 15000 | 38000 | 6500 | 0.3 | 1000 | – | – | – | –
O=C1Nc2ccc(Cl)cc2[C@@](C#CC2CC2)(C(F)(F)F)O1 [EFAVIRENZ] | – | – | – | – | – | – | – | – | – | – | 10 | – | 3200 | – | – | 7.3 | – | – | – | –
Cc1ccnc2c1NC(=O)c1cccnc1N2C1CC1 [NEVIRAPINE] | 20 | – | – | 58 | – | – | 47 | – | – | – | > 7500 | – | 7500 | > 7500 | – | – | 87 | – | – | –
CCCN(C)c1nc([C@H](C)c2c(F)cccc2F)c(C)c(=O)[nH]1 | 48 | 450 | 100 | 58000 | 22 | 96 | 8 | 3 | 11 | 2 | 13 | 96 | 75000 | 28 | 1.5 | 1.3 | 200 | 50 | 10 | inhibition [18]: Active; inhibition [20]: Active; inhibition [21]: Active; inhibition [23]: Active
Cc1cc(C)c(Nc2ccnc(Nc3ccc(C#N)cc3)n2)c(C)c1 [DAPIVIRINE] | – | – | – | – | – | – | – | – | – | – | – | – | 3000 | – | – | 0.6 | – | – | – | –
CCCN(C)c1nc([C@@H](C)c2c(F)cccc2F)c(C)c(=O)[nH]1 | – | > 20000 | – | > 5.2 | – | > 20000 | – | 120 | > 78000 | 975 | > 78000 | 350 | > 78000 | > 78000 | 0.1 | 15000 | – | 0.4 | – | –
Cc1c(N)nc(Nc2ccc(C#N)cc2)nc1[C@H](C)c1c(F)cccc1F | 1 | 750 | 0.4 | 300000 | 70 | 8 | 8 | 0.3 | 0.8 | 8 | 31 | 150 | 31000 | 7.1 | 0.04 | 0.1 | 90 | 20 | 300 | selectivity ratio [24]: 10; inhibition [18]: Active; inhibition [20]: Active; inhibition [21]: Active; inhibition [23]: Active
CCCN(C)c1nc(C(C)c2c(F)cccc2F)c(C)c(=O)[nH]1 (racemic) | 6 | 1260 | 50 | > 41000 | 26 | 174 | 9 | 19 | 16.5 | 30 | 17 | 177 | > 78000 | 49 | 0.6 | 1.9 | 40 | 6 | 9 | –
